For one compound, inhibition results are on record in ChEMBL document CHEMBL4354861, “Re-Evaluating the Mechanism of Action of α,β-Unsaturated Carbonyl DUB Inhibitors b-AP15 and VLX1570: A Paradigmatic Example of Unspecific Protein Cross-linking with Michael Acceptor Motif-Containing Drugs” (J Med Chem, 2020).

The structures appear in SMILES notation. Active and inactive are the calls of the source. The calls are words filed in the database; no cut-off is given here.

For this assay, the target named is Ubiquitin carboxyl-terminal hydrolase 2 (Homo sapiens) (UniProt O75604). Description: Inhibition of N-terminal His6-tagged […] recombinant human USP2 catalytic domain assessed as reduction in cleavage of luminescent substrate Ub-AML at 100 uM. Put shortly: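 Purified recombinant DUBs assayed with Ub-AML as luminescent substrate, using the Glo reagent protocol and read on a microplate luminometer.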
Ubiquitin carboxyl-terminal hydrolase 2 (Homo sapiens), sequence (O75604 whole entry, the tested form may be a part): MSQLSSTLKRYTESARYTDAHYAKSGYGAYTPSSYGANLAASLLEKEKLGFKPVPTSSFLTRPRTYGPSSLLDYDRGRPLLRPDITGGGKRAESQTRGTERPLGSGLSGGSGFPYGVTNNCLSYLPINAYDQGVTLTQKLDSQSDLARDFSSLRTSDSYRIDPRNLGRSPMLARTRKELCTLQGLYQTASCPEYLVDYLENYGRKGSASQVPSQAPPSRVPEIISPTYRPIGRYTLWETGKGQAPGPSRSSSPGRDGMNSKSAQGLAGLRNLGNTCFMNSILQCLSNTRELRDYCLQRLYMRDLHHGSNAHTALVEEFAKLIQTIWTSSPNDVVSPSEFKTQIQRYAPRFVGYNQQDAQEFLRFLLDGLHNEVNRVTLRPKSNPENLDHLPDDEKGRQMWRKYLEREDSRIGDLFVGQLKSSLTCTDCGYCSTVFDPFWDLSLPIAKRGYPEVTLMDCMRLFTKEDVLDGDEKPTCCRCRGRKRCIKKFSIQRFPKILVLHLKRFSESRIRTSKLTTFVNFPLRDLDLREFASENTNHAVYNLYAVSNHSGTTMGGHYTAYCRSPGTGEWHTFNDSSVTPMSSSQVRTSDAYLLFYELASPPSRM

`C=CC(=O)N1C/C(=C\c2ccc([N+](=O)[O-])cc2)C(=O)/C(=C/c2ccc([N+](=O)[O-])cc2)C1`: the inhibition entry was “Active”.
